According to ChEMBL document CHEMBL1909500, “Synthesis and in vitro anticancer activity of 6,7-methylenedioxy (or 5-hydroxy-6-methoxy)-2-(substituted selenophenyl)quinolin-4-one analogs” (Eur J Med Chem, 2011):
Active and inactive are the calls of the source. The rule behind the calls is not given here.

Key:
TK-10 = experiment: Anticancer activity against human TK10 cells after 48 hrs by MTT assay; type: functional; conditions: TK-10, 48 h
NCI-H460 [1] = experiment: Cytotoxicity against human H460 cells after 48 hrs by MTT assay; type: functional, cell-based; conditions: NCI-H460, 48 h
Outline: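 H460 or HL-60 cells were exposed to vehicle or compound for 48 h. Growth was read by MTT reduction at 570 nm, and IC50 was calculated.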

UACC-62 = experiment: Anticancer activity against human UACC62 cells after 48 hrs by MTT assay; type: functional; conditions: UACC-62, 48 h
HL-60 [2] = experiment: Cell cycle arrest in human HL60 assessed as cell accumulation in G2/M phase at 1 uM after 24 hrs pretreated with pan-caspase inhibitor z-VAD-fmk for 3 hrs by propidium iodide staining-based flow cytometric analysis; type: functional; design: scale not given: the % may be the effect or the level left
Outline: (§1)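 HL-60 cells were preincubated for 3 h with or without the pan-caspase inhibitor z-VAD-fmk, then co-exposed to compound at 1 μM for 24 h. Cells were washed in PBS and fixed overnight in ice-cold 70% ethanol at −20 °C. They were stained for 30 min in the dark with propidium iodide 4 μg/mL, 0.1 mg/ml RNase and 1% Triton X-100. DNA content was read on a FACScan flow cytometer.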

HL-60 [3] = experiment: Cell cycle arrest in human HL60 assessed as cell accumulation in S phase at 1 uM after 24 hrs by propidium iodide staining-based flow cytometric analysis; type: functional; outline: as §1
HL-60 [4] = experiment: Induction of apoptosis in human HL60 cells assessed as caspase-3 activation at 0.1 to 1.0 uM after 24 hrs by Western blot analysis; type: functional, cell-based
Outline: (§2)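 HL-60 cells at 2 × 10⁵/mL were exposed to the indicated concentrations for 24 h, washed in PBS and lysed for total protein. Immunoblots used HRP-linked secondary antibodies with ECL detection. Cyclin B1, CDK1, caspase-3 (17 kDa active form) and PARP (85 kDa fragment) were quantified and normalised to β-actin.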

HL-60 [5] = experiment: Cell cycle arrest in human HL60 assessed as cell accumulation in G2/M phase at 1 uM after 24 hrs by propidium iodide staining-based flow cytometric analysis; type: functional; outline: as §1
KM12 = experiment: Anticancer activity against human KM12 cells after 48 hrs by MTT assay; type: functional; conditions: KM12, 48 h
SK-OV-3 = experiment: Anticancer activity against human SKOV3 cells after 48 hrs by MTT assay; type: functional; conditions: SK-OV-3, 48 h
[6] = Anticancer activity against human Hs 578T cells after 48 hrs by MTT assay; type: functional
HL-60 [7] = experiment: Induction of cell cycle arrest at G2/M phase in human HL60 cells assessed as decrease in CDK1 protein expression after 24 hrs by Western blot analysis; type: functional, cell-based; outline: as §2
A549 = experiment: Anticancer activity against human A549 cells after 48 hrs by MTT assay; type: functional; conditions: A549, 48 h
SNB-75 = experiment: Anticancer activity against human SNB75 cells after 48 hrs by MTT assay; type: functional; conditions: SNB-75, 48 h
HL-60 [8] = experiment: Growth inhibition of human HL60 cells at 0.1 to 1 uM by trypan blue exclusion assay; type: functional, cell-based; conditions: TDE = time-dependent effect
Outline: (§3)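 HL-60 cells were given the indicated concentrations for 24 h and 48 h. Viable cells were counted by trypan blue exclusion. Values are mean ± SD of four independent experiments.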

T47D = experiment: Anticancer activity against human T47D cells after 48 hrs by MTT assay; type: functional
Malme-3M = experiment: Anticancer activity against human MALME-3M cells after 48 hrs by MTT assay; type: functional
SNB-19 = experiment: Anticancer activity against human SNB19 cells after 48 hrs by MTT assay; type: functional; conditions: SNB-19, 48 h
HL-60 [9] = experiment: Induction of cell cycle arrest at G2/M phase in human HL60 cells assessed as decrease in cyclin B1 expression at 0.1 to 1.0 uM after 24 hrs by Western blot analysis; type: functional, cell-based; outline: as §2
NCI-H522 = experiment: Anticancer activity against human NCI-H522 cells after 48 hrs by MTT assay; type: functional; conditions: NCI-H522, 48 h
LOX IMVI = experiment: Anticancer activity against human LOXIMVI cells after 48 hrs by MTT assay; type: functional
SF-268 = experiment: Anticancer activity against human SF268 cells after 48 hrs by MTT assay; type: functional; conditions: SF-268, 48 h
EKVX = experiment: Anticancer activity against human EKVX cells after 48 hrs by MTT assay; type: functional
HL-60 [10] = experiment: Cell cycle arrest in human HL60 assessed as cell accumulation in S phase at 1 uM after 24 hrs pretreated with pan-caspase inhibitor z-VAD-fmk for 3 hrs by propidium iodide staining-based flow cytometric analysis; type: functional; design: scale not given: the % may be the effect or the level left; outline: as §1
OVCAR-5 = experiment: Anticancer activity against human OVCAR5 cells after 48 hrs by MTT assay; type: functional; conditions: OVCAR-5, 48 h
HL-60 [11] = experiment: Induction of cell cycle arrest at G2/M phase in human HL60 cells assessed as increase in cyclin B1 expression at 0.1 to 1.0 uM after 24 hrs by Western blot analysis; type: functional, cell-based; outline: as §2
HL-60 [12] = experiment: Cell cycle arrest in human HL60 assessed as cell accumulation in G0/G1 phase at 1 uM after 24 hrs by propidium iodide staining-based flow cytometric analysis; type: functional; outline: as §1
HL-60 [13] = experiment: Growth inhibition of human HL60 cells after 24 to 48 hrs by trypan blue exclusion assay; type: functional, cell-based; outline: as §3
ACHN = experiment: Anticancer activity against human ACHN cells after 48 hrs by MTT assay; type: functional
NCI-H322M = experiment: Anticancer activity against human NCI-H322M cells after 48 hrs by MTT assay; type: functional
SK-MEL-2 = experiment: Anticancer activity against human SK-MEL-2 cells after 48 hrs by MTT assay; type: functional; conditions: SK-MEL-2, 48 h
NCI-H460 [14] = experiment: Anticancer activity against human NCI-H460 cells after 48 hrs by MTT assay; type: functional; conditions: NCI-H460, 48 h
K562 = experiment: Anticancer activity against human K562 cells after 48 hrs by MTT assay; type: functional; conditions: K562, 48 h
[15] = read-out: pLC50 (the source's name) (converted)

Cc1ccc(-c2cc(=O)c3cc4c(cc3[nH]2)OCO4)[se]1
GI50 (TK-10): 10000 nM | CC50 (TK-10; [15]): > 100000 nM | TGI (TK-10; read-out: pTGI): > 100000 nM | IC50 (NCI-H460 [1]): 400 nM | GI50 (UACC-62): 398 nM | CC50 (UACC-62; [15]): > 100000 nM | TGI (UACC-62; read-out: pTGI): > 100000 nM | Activity (HL-60 [2]): 55.5% | Activity (HL-60 [3]): 41.6% | Activity (HL-60 [4]): Active | Activity (HL-60 [5]): 44.3% | GI50 (KM12): 263 nM | CC50 (KM12; [15]): > 100000 nM | TGI (KM12; read-out: pTGI): > 100000 nM | GI50 (SK-OV-3): 347 nM | CC50 (SK-OV-3; [15]): > 100000 nM | TGI (SK-OV-3; read-out: pTGI): > 100000 nM | GI50 [6]: 347 nM | CC50 [6, 15]: > 100000 nM | TGI ([6]; read-out: pTGI): > 100000 nM | Activity (HL-60 [7]): Dose-dependent effect | GI50 (A549): 245 nM | CC50 (A549; [15]): > 100000 nM | TGI (A549; read-out: pTGI (converted)): 646 nM | GI50 (SNB-75): 275 nM | CC50 (SNB-75; [15]): > 100000 nM | TGI (SNB-75; read-out: pTGI): > 100000 nM | growth inhibition (GI) (HL-60 [8]): tde | GI50 (T47D): 871 nM | CC50 (T47D; [15]): > 100000 nM | TGI (T47D; read-out: pTGI): > 100000 nM | GI50 (Malme-3M): 427 nM | CC50 (Malme-3M; [15]): > 100000 nM | TGI (Malme-3M; read-out: pTGI): > 100000 nM | GI50 (SNB-19): 389 nM | CC50 (SNB-19; [15]): > 100000 nM | TGI (SNB-19; read-out: pTGI): > 100000 nM | Activity (HL-60 [9]): Active | GI50 (NCI-H522): 288 nM | CC50 (NCI-H522; [15]): > 100000 nM | TGI (NCI-H522; read-out: pTGI (converted)): 537 nM | GI50 (LOX IMVI): 646 nM | CC50 (LOX IMVI; [15]): > 100000 nM | TGI (LOX IMVI; read-out: pTGI): > 100000 nM | GI50 (SF-268): 513 nM | CC50 (SF-268; [15]): > 100000 nM | TGI (SF-268; read-out: pTGI): > 100000 nM | GI50 (EKVX): 617 nM | CC50 (EKVX; [15]): > 100000 nM | TGI (EKVX; read-out: pTGI): > 100000 nM | Activity (HL-60 [10]): 36.2% | GI50 (OVCAR-5): 1700 nM | CC50 (OVCAR-5; [15]): > 100000 nM | TGI (OVCAR-5; read-out: pTGI): > 100000 nM | Activity (HL-60 [11]): Active | Activity (HL-60 [12]): 14.3% | growth inhibition (GI) (HL-60 [13]): Dose-dependent effect | GI50 (ACHN): 759 nM | CC50 (ACHN; [15]): > 100000 nM | TGI (ACHN; read-out: pTGI): > 100000 nM | GI50 (NCI-H322M): > 100000 nM | CC50 (NCI-H322M; [15]): > 100000 nM | TGI (NCI-H322M; read-out: pTGI): > 100000 nM | GI50 (SK-MEL-2): 110 nM | CC50 (SK-MEL-2; [15]): > 100000 nM | TGI (SK-MEL-2; read-out: pTGI (converted)): 525 nM | GI50 (NCI-H460 [14]): 331 nM | CC50 (NCI-H460 [14]; [15]): > 100000 nM | TGI (NCI-H460 [14]; read-out: pTGI): > 100000 nM | GI50 (K562): 282 nM | CC50 (K562; [15]): > 100000 nM | TGI (K562; read-out: pTGI): > 100000 nM
